The results in this text go back to ChEMBL document CHEMBL4513216, “Probing the Open Global Health Chemical Diversity Library for Multistage-Active Starting Points for Next-Generation Antimalarials” (ACS Infect Dis, 2020).

This data set is described as follows: Toxicity liver stage against HepG2, at 10uM. The format is cell-based. Set-up: test concentration 10 uM, cell line HepG2-A16-CD81EGFP. The settings on record: human, HepG2-A16-CD81EGFP cells; read-out: INHIBITION
An outline of the steps: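 Uninfected HepG2-A16-CD81EGFP cells, 3 × 10^3 per well, 1536-well, plated on prespotted compound at 10 μM final, parasite-free screening media added to match infected plates; puromycin 10 μM positive, DMSO 0.5% negative; run in parallel with 48 h PbLuc assay at 37 °C, 5% CO2; viability by CellTiter-Glo luminescence, normalized to controls.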
As for `CSc1ccccc1C(=O)C1CCCN(Cc2ccccn2)C1` (centres undefined), the cytotoxicity at 10 µM was -6.12%. With `CC(C)(C)CC(=O)N1CC[C@H]2NC(=O)N(Cc3ccccc3)C(=O)[C@H]21`, the cytotoxicity at 10 µM was -0.171%.

`COCCCNC(=O)Cn1c(C)cc(=O)n2nc(-c3cccs3)nc12`: the cytotoxicity at 10 µM is 2.05%. As to `Cc1ccc2oc(SCC(=O)NC(C)(C)C)nc2n1`, the cytotoxicity at 10 µM is -0.3%. The figure for `O=C1[C@@H]2CCN(CC3CC3)C[C@@H]2OCCN1c1ccsc1` is 10.5%; for `CC1c2ncc(Cn3cncn3)n2CCN1C(=O)N(C)C` (centres undefined) it is 0.267%. As to `COCC(=O)N1CC[C@H]2OCC[C@@]2(c2nc(C)no2)C1`, the cytotoxicity at 10 µM is -0.461%. Take `CSc1ccc(NC(=O)Nc2ccc3c(c2)N(S(C)(=O)=O)CC3)cc1`: the cytotoxicity at 10 µM was 48.5%. The figure for `Cc1cnc(NC(=O)C(C)n2ccc(C(F)(F)F)n2)s1` (centres undefined) is 1.75%; for `CN(CCc1cn[nH]c1)C(=O)CCc1ccc(Cl)cc1` it is 1.82%.

As to `COc1ccccc1C1Cn2c(C)cnc2CN1Cc1ccc(C)nc1` (centres undefined), the cytotoxicity at 10 µM is -3.18%. The figure for `O=C(NCCCn1cccn1)C1COCC(=O)N1Cc1ccccc1` (centres undefined) is -8.57%.

Consider `Cc1ccccc1-n1ccnc1S(=O)(=O)Cc1nsc(N(C)C)n1`, for which the cytotoxicity at 10 µM is 2.56%. The figure for `COC1CCN(S(=O)(=O)N2CCCC2c2ccco2)CC1` (centres undefined) is 11%. On to `O=C1CN(c2ccc(C(=O)N3CCc4ccccc43)cn2)CCN1`, for which the cytotoxicity at 10 µM turned out to be 2.66%. Turning to `CCCn1nnnc1COC(=O)C1COc2ccccc2O1` (centres undefined), the cytotoxicity at 10 µM turned out to be 3.72%. The figure for `O=C1N(CC2CC2)C(c2cncs2)NC12CCCC2` (centres undefined) is -3.84%. As for `CN(Cc1cccc(C(N)=O)c1)c1ncc(C(N)=O)cc1Cl`, the cytotoxicity at 10 µM is -3.73%.

As to `CCOc1ccc(CNC(=O)N(C)Cc2ncnn2C)cc1C`, the cytotoxicity at 10 µM is -16%.

For the compound `Cc1ccc(C2CCCCCN2CCCS(C)(=O)=O)o1` (centres undefined), the cytotoxicity at 10 µM was -4.3%.

`CN(Cc1cnn(C)c1)C(CO)c1cccc(Br)c1` (centres undefined): the cytotoxicity at 10 µM is -2.86%. The figure for `O=C(NC1CCc2ccccc2C1)N1CCN(C(=O)C2CCC2)CC1` (centres undefined) is -5.59%; for `Nc1cc(C(=O)N2CCCC(C(=O)CCc3ccccc3)C2)ccn1` (centres undefined) it is -6.97%.

For `Cc1ccc2cc(CN(C)Cc3ccncn3)c(=O)[nH]c2c1`, the cytotoxicity at 10 µM amounted to 10.3%. For the compound `CCCC(=O)N(Cc1ccncc1)C(C)CC` (centres undefined), the cytotoxicity at 10 µM was found to be 9.66%. `COc1cccc(OCCN2CC[C@@](O)(C3CCOCC3)[C@H](C)C2)c1`: the cytotoxicity at 10 µM was -7.03%. The figure for `CC[C@@H](CO)NC(=O)c1cc(COc2ccc(OC)cc2Cl)[nH]n1` is -34.4%; for `O=C(Nc1ccc(S(=O)(=O)Nc2ccccc2)cc1)N1CCCC1` it is 10.9%.

As to `COC(=O)NCC(=O)N(C)Cc1csc(-c2cccs2)n1`, the cytotoxicity at 10 µM was -2.67%. The figure for `CN(Cc1cn(C2CCNCC2)nn1)CC1CCCO1` (centres undefined) is -4.76%. For the compound `c1ccc2c(c1)CC(N1CCCN(Cc3cccc4nonc34)CC1)C2`, the cytotoxicity at 10 µM is -2.37%. As for `CCc1ccc(CNc2cc(N3CCCC3CO)ncn2)s1` (centres undefined), the cytotoxicity at 10 µM is -13%. The figure for `COc1ncccc1NC(=O)NC1CCOc2ccccc21` (centres undefined) is -7.62%; for `O=C(Cc1n[nH]c2ccccc12)N1CCC(Nc2cccnn2)CC1` it is -7.44%; for `CN(Cc1cccnc1)C1CC2(CCN(c3ncc(F)cn3)CC2)C1` it is 18%.

Regarding `c1ccn(Cc2noc3c2CN(Cc2ccsc2)CC3)c1`, the cytotoxicity at 10 µM amounted to 9.37%. Regarding `Cn1cnc(S(=O)(=O)N2C[C@H]3CN(Cc4cccnc4)C[C@H]3C2)c1`, the cytotoxicity at 10 µM came out at 8.46%. `Cn1nnc2c1C(COCc1ccccn1)CN(Cc1ccoc1)C2` (centres undefined): the cytotoxicity at 10 µM is 5.94%. For the compound `CO[C@@H]1CCN(S(=O)(=O)c2cn(C)cn2)[C@H]1Cc1cnn(C)c1`, the cytotoxicity at 10 µM amounted to 4.56%.
